GPR7 antagonist: human neuropeptides B/W receptor 1 antagonism; P48145; GPR7-expressing cells, fluorescence antagonist assay; inhibition, % at 4.4 µM; actives 1.1% (n = 290,000); AID 1861; in the data active = inhibition above about 16%, passing the limit was not always enough;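 also: cells stimulated with the agonist NPW; 0% = agonist with vehicle and 100% = vehicle without agonist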
GalR3 antag: human GalR3 antagonism; HEK293 GalR3-CNG cAMP membrane potential fluorescence; galR3 body fused to GalR1 C-terminus; inhibition, % at 3 µM; actives 0.44% (n = 360,000);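 active = inhibition above the screen-wide average plus 3 SD, cut at about 13% in these data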;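 also: forskolin and galanin both at EC90 stimulate the cells; cAMP rise reported by CNG channel membrane potential dye signal; 0% = forskolin plus galanin with DMSO and 100% = forskolin alone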
CHO parental Ca: signal in parental CHO cells, OX1R antagonist counter-screen. parental CHO-K1, ATP-induced calcium, Fluo-8 fluorescence. inhibition, % at 5.6 µM. actives 0.63% (n = 330,000). AID 463079;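 active = inhibition above that plate's mean sample inhibition plus 3 SD, cut at about 26% in these data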;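 also: 0% = ATP-challenged DMSO wells and 100% = DMSO wells without ATP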
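Material: Parental CHO cells | Reagent: ATP | Compound dosing: Single nominal dose of 5.6 µM per compound | Detection: Intracellular calcium via Fluo-8 no-wash fluorescent dye | Read-out: % inhibition of ATP-induced calcium mobilization | Benchmarks: Low control ATP plus DMSO, high control DMSO only | Replicates: Singlicate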
OX1R antag-1: blocks the human orexin 1 receptor | OX1R-expressing cells, FRET antagonist read-out | inhibition, % at 6.6 µM | actives 1.8% (n = 330,000) | O43613; in the data active = inhibition mostly above about 38%, no sharp cut-off; inactive = mostly below about 40%;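 also: 0% = agonist challenge alone and 100% = reference antagonist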
Target sequence (O43613 whole entry, looked up): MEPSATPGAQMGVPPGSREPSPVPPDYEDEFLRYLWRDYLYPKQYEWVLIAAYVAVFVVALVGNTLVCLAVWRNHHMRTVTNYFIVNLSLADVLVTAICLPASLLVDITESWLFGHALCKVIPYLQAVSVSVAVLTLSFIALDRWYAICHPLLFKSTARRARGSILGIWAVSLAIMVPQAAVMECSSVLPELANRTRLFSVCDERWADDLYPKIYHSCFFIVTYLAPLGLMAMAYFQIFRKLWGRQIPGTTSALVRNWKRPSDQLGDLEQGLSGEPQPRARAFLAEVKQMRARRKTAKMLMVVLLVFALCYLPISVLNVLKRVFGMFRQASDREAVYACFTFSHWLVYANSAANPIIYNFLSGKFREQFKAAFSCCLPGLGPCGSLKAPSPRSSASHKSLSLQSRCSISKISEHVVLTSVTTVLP
OX1R antag-2: antagonists of human orexin 1 receptor; O43613; CHO/OX1R cells, Fluo-8 calcium fluorescence, orexin A; actives 0.43% (n = 330,000); AID 434989; inhibition, % at 5 µM;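 active = inhibition above its plate's threshold, mean inhibition of all tested compounds on the plate plus 3 SD, cut at about 37% in these data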;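 also: 0% = orexin A challenge wells and 100% = SB-334867-A antagonist wells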
GalR3 antag conf: confirmation of human galanin receptor 3 antagonists. HEK293 GalR3 CNG cAMP biosensor, membrane potential fluorescence; galR3 fused to GalR1 carboxy tail; challenged with forskolin and galanin at EC90. inhibition, % at 3 µM. shares compounds with GalR3 antag. actives 59% (n = 1,600);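 active = inhibition above the primary screen's cutoff, the mean inhibition of all screened compounds plus 3 SD, cut at about 13% in these data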;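 also: 0% = forskolin plus galanin and 100% = forskolin alone with DMSO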
HEK-CNG parental: acts as nonspecific agonist in parental HEK-CNG cells. AID 652268. shares compounds with GalR3 antag. HEK293-CNG parental cells, cAMP membrane potential fluorescence; normalised: DMSO wells 0%, forskolin wells 100%. activation, % at 3 µM. actives 10% (n = 1,600); in the data active = activation above about 1.3%
The depositor's hits bear a star; nt = no result given. This is a sample that favours compounds with a hit; in the whole collection about 3.1% have one here.

SMILES	GPR7 antagonist	GalR3 antag	CHO parental Ca	OX1R antag-1	OX1R antag-2	GalR3 antag conf	HEK-CNG parental
COc1ccc(CCNc2ncnc3sc(C)cc23)cc1OC	13.5	85.7*	nt	nt	nt	109.8*	-0.3
COc1ccc(NC(=O)C(C)N2c3cccc4cccc(c34)S2(=O)=O)cc1 (configuration not stated)	-19.0	-6.0	-20.5	23.1	-27.4	nt	nt
CNCC(O)c1ccc(OC(=O)C(C)(C)C)c(OC(=O)C(C)(C)C)c1 (configuration not stated)	nt	54.6*	-7.6	5.7	-33.0	63.1*	13.5*
Cc1cc(=O)[nH]c(N/N=C/c2ccc(Cl)c([N+](=O)[O-])c2)n1	-19.7	13.7*	0.0	4.0	-18.7	1.8	0.2
O=C(CN1C(=O)c2ccc(Br)cc2C1=O)NCC1CCCO1 (configuration not stated)	-0.2	-3.1	-7.9	31.0	-11.2	nt	nt
CCCCCCCCCC(=O)N/N=C(\C)c1cccnc1	-6.3	13.7*	-25.3	32.2	-19.7	0.3	0.4
COc1ccc(NC(=O)/C(C#N)=C\c2cc(C)n(-c3ccc(Oc4ccc([N+](=O)[O-])cn4)cc3)c2C)cc1	-4.6	-0.9	-8.7	17.9	-11.2	nt	nt
CC(=O)OCC1OC(n2c(S)c(C#N)c(-c3ccccc3)c(C#N)c2=O)C(OC(C)=O)C(OC(C)=O)C1OC(C)=O (configuration not stated)	nt	57.2*	nt	nt	nt	86.6*	0.6
CC(=O)Nc1ccc(/C=N/NC(=S)NC(C)C)cc1	-4.9	6.4	6.6	28.9	-6.7	nt	nt
Cc1ccccc1C(=O)NNS(=O)(=O)c1ccc(F)cc1	nt	-2.4	nt	nt	nt	nt	nt
C=CCN1C(=O)/C(=C/c2ccc(OCC(=O)O)cc2)S/C1=N/c1nccs1	-13.2	-6.5	-16.4	14.2	-12.0	nt	nt
CC(C)Oc1ccc(C(=O)NC2CCCCC2)cc1	7.5	2.1	-5.8	20.1	-10.6	nt	nt
COc1ccc(N/N=C(\C#N)C(N)=O)cc1	-4.2	-3.6	-11.8	12.4	-6.5	nt	nt
Cc1c(C(=O)N/N=C/c2cccnc2)sc(=S)n1C	-1.6	-13.0	-1.7	59.5	15.9	nt	nt
CCN(CC)S(=O)(=O)c1cc(NC(=O)CNc2cccc(S(=O)(=O)N3CCOCC3)c2)ccc1C	nt	93.3*	8.3	30.8	-7.2	116.3*	-0.8
O=S(=O)(NCc1ccccc1)c1cc(Br)ccc1Br	nt	-7.2	nt	nt	nt	nt	nt
Cc1cc(Cl)c(S(=O)(=O)N2CCN(c3ccc(F)cc3)CC2)cc1OCC(=O)NC1CCCCC1	6.5	97.4*	58.3*	15.0	52.5*	110.5*	-1.0
CCN(Cc1ccccc1)c1ccc(/C=N/NC(=O)c2cccc(S(=O)(=O)N3CCOCC3)c2)cc1	-6.7	23.6*	2.1	40.1	8.8	88.5*	-2.1
COc1cc(C)c(Br)cc1S(=O)(=O)NCc1ccncc1	-3.0	39.4*	13.8	11.3	9.6	58.0*	-0.2
COc1ccc(S(=O)(=O)NCc2cccnc2)c(Cl)c1Cl	nt	-5.5	nt	nt	nt	nt	nt
Fc1ccc(CN2CCN(c3ncc(Cc4ccccc4)cn3)CC2)c(Cl)c1	nt	81.9*	nt	nt	nt	109.2*	-0.2
COc1ccccc1NS(=O)(=O)c1ccc(N/N=C(\C)C(C)C)c([N+](=O)[O-])c1	-12.6	33.5*	0.0	41.8	15.2	12.9*	-1.5
O=[N+]([O-])c1cccc(C2=NCCC(c3ccccc3)O2)c1 (configuration not stated)	-0.1	22.0*	-10.3	30.9	-10.3	4.1	0.1
COc1ccc2[nH]c3c(c2c1)CCN1C(=O)C(CC(=O)NCCCn2ccnc2)C[C@H](C(=O)N2CCCCC2)[C@@]31CCc1ccccc1 (some centres not stated)	nt	-8.5	-13.3	4.0	-12.1	nt	nt
Cc1oc(-c2ccc(Cl)cc2)nc1CSCC(=O)NC1CCN(Cc2ccccc2)CC1	9.3	96.3*	-20.4	-1.1	-47.9	105.5*	0.8
O=C(Nc1ccc(Oc2cccnc2)nc1)c1ccc(C(F)(F)F)cc1	20.0*	76.7*	-3.5	3.8	-4.5	61.4*	-0.3
Cc1ccc(S(=O)(=O)N2[C@@H](c3ccc(F)cc3)C(C(=O)O)=CC[C@H]2c2ccc(Cl)cc2)cc1	nt	8.1	-10.0	46.3	-2.2	nt	nt
CC1(C)OC(C)(C)C(=N/O)/C1=N\N	nt	-7.8	nt	nt	nt	nt	nt
